# ABCB1 inh: human ABCB1 inhibition, ABCG2 as counter-screen; P08183; CCRF-Adr cells, JC-1 efflux, flow cytometry; inhibition, % at 6.6 µM; actives 0.067% (n = 190,000); AID 1326; in the data active = inhibition above about 40%;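 note: 0% = vehicle and 100% = reference inhibitor; higher value means more JC-1 retained so stronger ABCB1 efflux block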
# ABCG2 block: blocks JC-1 efflux by human ABCG2 transporter | IgMXP3 cells, flow cytometry | actives 0.1% (n = 190,000) | inhibition, % at 6.6 µM;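 active = inhibition above 80%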;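 note: 0% = DMSO and 100% = nicardipine control wells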
#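 material = IgMXP3 (ABCG2) plus far-red-tagged CCRF-Adr (ABCB1) cells | amount = 3 million cells/mL, equal mix of both lines | also added = JC-1 transporter substrate | dosing = one concentration, 6.6 µM final | schedule = 10 min at 25 °C | measured by = flow cytometric JC-1 green MFI at 530 nm | read-out basis = percent efflux inhibition, scaled nicardipine 100% to DMSO 0%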
# GSH fluor: GSH bead compound fluorescence profile; actives 0.25% (n = 190,000); AID 1776; fluorescence (KMESF) at 10 µM; GSH beads flow cytometry, compound fluorescence 488/530 nm; stronger effect = higher value; in the data active = fluorescence above about 89;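 note: glutathione beads carrying GST-tagged Bcl family fusion proteins plus one bare bead set; values are compound well signal with DMSO vehicle wells as background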
# Lmaj promast: reduces viability of Leishmania major promastigotes. resazurin fluorescence viability. inhibition, % at 10 µM. actives 9% (n = 200,000);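 note: promastigotes grown with compound for 44 hours at 28 °C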
# Avidin bead fluor: compound fluoresces at 488/530 nm on avidin beads; compound fluorescence 488/530 nm, flow cytometry; stronger effect = higher value; fluorescence (KMESF) at 10 µM; actives 0.38% (n = 220,000); AID 1775; in the data active = fluorescence above about 47
# PKD1 inh: inhibitors of human PKD1 kinase | actives 0.056% (n = 200,000) | inhibition, % (concentration not given with the values) | Q15139 | PKD1 kinase fluorescence polarization assay
# Target sequence (Q15139 whole entry, looked up): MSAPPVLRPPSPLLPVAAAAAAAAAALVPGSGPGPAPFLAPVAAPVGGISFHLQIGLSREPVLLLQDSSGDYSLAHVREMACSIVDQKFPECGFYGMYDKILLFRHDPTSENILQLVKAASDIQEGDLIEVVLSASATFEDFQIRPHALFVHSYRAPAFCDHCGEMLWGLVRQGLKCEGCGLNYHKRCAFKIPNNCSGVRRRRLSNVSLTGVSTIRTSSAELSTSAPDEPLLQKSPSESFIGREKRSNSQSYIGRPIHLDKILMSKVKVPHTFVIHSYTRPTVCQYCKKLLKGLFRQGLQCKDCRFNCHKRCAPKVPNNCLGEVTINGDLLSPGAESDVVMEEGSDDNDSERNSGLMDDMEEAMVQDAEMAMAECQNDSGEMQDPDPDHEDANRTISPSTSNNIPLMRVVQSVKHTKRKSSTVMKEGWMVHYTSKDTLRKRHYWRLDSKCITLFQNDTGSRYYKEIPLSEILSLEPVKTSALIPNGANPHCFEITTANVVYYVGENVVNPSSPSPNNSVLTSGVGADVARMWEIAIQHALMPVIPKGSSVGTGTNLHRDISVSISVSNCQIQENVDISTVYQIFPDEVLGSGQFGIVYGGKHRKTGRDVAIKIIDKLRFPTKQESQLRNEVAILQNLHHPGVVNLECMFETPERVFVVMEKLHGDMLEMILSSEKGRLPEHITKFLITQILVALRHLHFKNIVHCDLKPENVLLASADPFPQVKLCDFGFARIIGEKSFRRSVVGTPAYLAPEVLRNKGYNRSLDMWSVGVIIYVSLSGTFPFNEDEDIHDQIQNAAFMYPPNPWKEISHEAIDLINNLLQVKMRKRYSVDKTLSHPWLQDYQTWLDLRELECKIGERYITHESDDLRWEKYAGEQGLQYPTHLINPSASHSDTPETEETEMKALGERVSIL
# The depositor's hits bear a star; · = no result shown. The entries come from a sample that favours hits as a whole. Cut-off read from the data, not from the text of the source, unless noted: active = inhibition above about 50%; inactive = the rest.
SMILES,ABCB1 inh,ABCG2 block,GSH fluor,Lmaj promast,Avidin bead fluor,PKD1 inh
O=C(O)CC1S/C(=N/N=C/c2ccc(-c3ccc(Cl)c([N+](=O)[O-])c3)o2)NC1=O (centres undefined),0.3,0.2,14,-5.3,7,1.0
CC(=O)Nc1ccc2nc(C3CC3)n(Cc3ccc(Cl)cc3)c(=O)c2c1,2.4,18.4,14,83.8*,14,-2.3
O=C(c1ccccc1)c1ccc(OCC(O)CN2CCN(S(=O)(=O)N3CCCCC3)CC2)cc1 (centres undefined),1.6,2.6,11,35.3,16,1.6
O=[N+]([O-])c1ccc(-c2cnc(SCc3ccccc3Cl)[nH]2)cc1,0.2,2.9,11,26.2,8,-6.3
COc1ccc(-n2cc(CNC3CCN(C)CC3)c(-c3cccc(F)c3)n2)cc1,0.5,2.8,13,100.5*,6,3.5
CC(C)OCCCNC(=O)CN1C(=O)/C(=C/c2ccccc2)Sc2ccccc21,0.6,3.6,21,58.9*,14,5.3
COc1ccc2c(c1)C(C)=CC(C)(C)N2C(=O)CSc1nnc(-c2ccc(C)cc2)o1,-4.0,-6.5,21,11.0,10,2.0
Cc1ccc(NC(=O)/C(=C\c2cccs2)NC(=O)c2ccccc2)cc1,0.0,-0.7,5,83.3*,14,-2.8
Cc1cccc(C)c1OC(=O)C(c1ccccc1)c1ccccc1,0.9,18.3,12,88.5*,4,-6.9
O=c1[nH][nH]c(=S)n1-c1ccccc1C(F)(F)F,·,·,·,·,8,·
CNC(=O)CN(c1cc([N+](=O)[O-])ccc1OC)S(C)(=O)=O,0.5,10.3,8,44.3,7,-6.5
O=C(NCc1cccnc1)c1ccc(Cl)c(S(=O)(=O)Nc2ccccc2C(=O)NCc2cccnc2)c1,-0.2,0.1,12,-15.0,9,3.6
Cc1ccc(C(=O)COC(=O)c2ccc3c(c2)C(=O)N(c2cccc4ncccc24)C3=O)cc1,0.0,-3.0,2,75.6*,23,-5.5
CC(=O)Nc1ccc2c(CSc3nnc(-c4cccnc4)n3-c3ccc(C)cc3C)cc(=O)oc2c1,-1.4,-13.0,4,56.9*,13,-4.3
CCOC(=O)c1c(NC(=S)Nc2ccccc2)sc2c1CCN(CC)C2,-0.6,-1.7,11,98.5*,14,-13.1
COc1cccc(-c2csc(N3CCN(C(=S)Nc4ccccc4Cl)CC3)n2)c1,0.1,0.9,23,99.7*,11,0.3
CC1(C)C(C=C(Cl)Cl)C1C(=O)N(Cc1cccc(Cl)c1)C1CCS(=O)(=O)C1 (centres undefined),2.0,4.6,3,90.6*,13,-3.5
CCc1ccc2c(c1)CCCN2C(=O)c1ccccc1C(=O)O,0.3,0.9,15,99.1*,7,-4.0
CCCc1cc(=O)[nH]c(SCC(=O)c2cc(C)n(CC(F)(F)F)c2C)n1,1.0,4.4,13,7.0,11,3.2
CCCC(=O)NC(=S)Nc1ccc(N2CCOCC2)c(Cl)c1,0.3,3.7,11,60.5*,19,13.8
O=C(N/N=C/c1ccc(Br)s1)c1cccc([N+](=O)[O-])c1,-0.5,-1.1,8,19.2,10,3.3
COc1ccc2cc(C(=O)Nc3ccc(O)cc3)sc(=O)c2c1OC,-0.2,-0.2,7,100.2*,6,10.6
CN1CCN(CC2(O)CCN(S(=O)(=O)c3ccc(Cl)cc3)CC2)CC1,0.2,0.8,15,99.9*,12,-4.0
CCOC(=O)Nc1nn(-c2ccc(C)cc2)c(=O)c(C#N)c1C,0.3,2.6,13,1.2,10,-5.7
O=C(Nc1ccccc1Br)C1CC(=O)N(c2ccc3c4c(cccc24)CC3)C1 (centres undefined),0.3,-4.3,10,62.1*,16,-12.6
SMILES,ABCB1 inh,ABCG2 block,GSH fluor,Lmaj promast,Avidin bead fluor,PKD1 inh
O=C(NNC(=S)NC(=O)c1cccs1)c1ccc(NC(=O)c2ccccc2)cc1,-1.7,-10.5,10,99.2*,11,0.2
COc1ccc(C=C2C(=O)c3ccccc3C2=O)cc1O,-0.1,0.1,20,13.6,6,3.8
CC(=O)c1cnc2c(-c3cccc(Br)c3)cnn2c1C,·,16.4,10,87.8*,14,-11.8
Cc1ccc(C)c(OCC(O)CN2C(C)CCCC2C)c1 (centres undefined),0.8,3.1,29,44.4,12,-10.7
Cc1ccc(CC(=O)NC2CCSC2=O)cc1 (centres undefined),-0.3,-0.5,11,-13.8,12,-5.2
O=C(Nc1ccc2nc(-c3ccccn3)[nH]c2c1)C1CCCCC1,0.4,1.1,43,100.5*,6,-6.8
